The results in this text go back to ChEMBL document CHEMBL4138111, “Nanomolar anti-sickling compounds identified by ligand-based pharmacophore approach” (Eur J Med Chem, 2017).

As a reminder, the pKb is the negative decadic logarithm of the Kb, by convention in mol/L. In general, pEC50 refers to the negative decadic logarithm of the EC50, by convention in mol/L.

In series [1] the target is T1, Adenosine receptor A2b (Homo sapiens) (UniProt P29275).
T1 sequence (whole entry): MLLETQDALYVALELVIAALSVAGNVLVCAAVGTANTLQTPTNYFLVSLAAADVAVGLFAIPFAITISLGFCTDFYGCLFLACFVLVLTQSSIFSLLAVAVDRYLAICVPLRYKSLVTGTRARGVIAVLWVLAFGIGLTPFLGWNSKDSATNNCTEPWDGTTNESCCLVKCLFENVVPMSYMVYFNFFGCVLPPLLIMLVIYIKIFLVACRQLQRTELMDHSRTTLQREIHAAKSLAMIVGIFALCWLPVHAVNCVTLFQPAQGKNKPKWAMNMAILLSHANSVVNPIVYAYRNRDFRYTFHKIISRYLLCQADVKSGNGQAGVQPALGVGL
The experiment in a line: Antagonist activity at Adenosine receptor subtype 2B in human RBC assessed as change in erythrocyte morphology at 10 uM incubated for 3 hrs with occasional gentle stirring for every 30 min measured for every 12 hrs by microscopic analysis relative to control. In kind it is functional, cell-based. Also on record: scale not given: the % may be the effect or the level left. The essentials:
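RBCs come from sickle cell anemia patients, washed in 0.9% saline and diluted 1:10. Cells are exposed to compound at a single 10 µM final concentration for 3 h at 37 °C, stirred gently every 30 min, then given 2% sodium metabisulfite. Morphology is read by microscopy (40X) every 12 h, counting >500 erythrocytes from five random fields. Triplicate assays; MRS1754 (10 µM) is the reference antagonist.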

Series [2] addresses T1, Adenosine receptor A2b (Homo sapiens). Description: Antagonist activity at Adenosine receptor subtype 2B in human RBC assessed as inhibition of NECA-induced-sickling effect by measuring change in erythrocyte morphology preincubated for 3 hrs with occasional gentle stirring for every 30 min followed by incubated for 2 to 12 hrs under normoxic/hypoxic condition measured for every 12 hrs by microscopic analysis. The format is functional, cell-based. The essentials:
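Patient SCA erythrocytes are treated as in the EC50 sickling assay. Compounds are tested at three concentrations (0.03-1) against six NECA concentrations (0.001-1000). Sickling is scored by microscopy. NECA EC50 is determined with and without compound, and the dose ratio is derived from these. pKb is obtained by Schild analysis as log[DR−1] − log[B]. Mean ± SD of five experiments.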

The next series deals with Adenosine receptor (Homo sapiens, UniProt P30542+P29275+P0DMS8+P29274). The experiment in a line: Antagonist activity at Adenosine receptor in human RBC assessed as change in erythrocyte morphology incubated for 3 hrs with occasional gentle stirring for every 30 min measured for every 12 hrs by microscopic analysis. In kind it is cell-based. Put shortly:
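Erythrocytes from sickle cell anemia patients are separated by centrifugation (5 min, 16,000 g, 4 °C), washed three times in 0.9% saline and diluted 1:10 in saline. Cells are held with compound at 37 °C for 3 h, then challenged with 2% sodium metabisulfite. Sickled cells (>500 cells, five fields, 40X) are counted. Seven concentrations (0.001-100) are tested. EC50 comes from biphasic nonlinear regression with Hill slopes fixed at 1.0. Mean ± SD of five experiments, each in triplicate.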

In a further series the test system is J774. The experiment in a line: Cytotoxicity against mouse J774 cells assessed as cell viability up to 100 uM after 72 hrs by AlamarBlue assay. As to conditions: j774, 72 h. In kind it is cell-based. Put shortly: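 J774 murine macrophage-like cells are seeded at 2 × 10^5 cells/well in DMEM with 10% FBS and gentamycin and incubated 2 h at 37 °C, 5% CO2. Compounds are added at five concentrations (6.25-100) for 72 h, in 5% DMSO/saline vehicle. Alamar Blue is then added for 12 h more, with absorbance read at 570 and 600 nm. Gentian violet serves as positive control. Triplicates, three experiments.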

Regarding `CCCn1c(=O)c2[nH]c(-c3ccc(OCC(=O)Nc4ccc(C#N)cc4)cc3)nc2n(CCC)c1=O`, the Activity in series [1] was 54%. Besides, in series [2], the inhibition result is “Dose-dependent effect” and the pKb was found to be 8.68.
For the compound `O=C(CN1CCOC(Cn2cncn2)C1)Nc1cccnc1` (stereo not drawn), the figures for the Activity (in series [1]; in the series on J774) were > 70% and “Non-Toxic”, respectively. For the same compound, the pEC50 at Adenosine receptor is given as 5.29. Moreover, the inhibition result in series [2] was “Dose-dependent effect”. Moreover, the pKb in series [2] worked out at 8.31.
For the compound `CC(OC(=O)c1nccnc1N)C(=O)NCc1ccc2c(c1)OCO2` (stereo not drawn), the Activity in series [1] is > 70%. Also, in series [2], the inhibition result is “Dose-dependent effect” and the pKb turned out to be 9.54.
In the case of `CCCc1cc(O)nc(SC(C)C(=O)Nc2cc(C)no2)n1` (stereo not drawn), the Activity in series [1] is > 70%; in the series on J774, “Non-Toxic”. Further, the inhibition result in series [2] is “Dose-dependent effect”. Further, the pKb in series [2] was 9.45.
With `Cc1cc(NC(=O)CNc2ccc3c(c2)OC(F)(F)O3)on1`, in series [1], the Activity is > 70%. Also, the pEC50 at Adenosine receptor stood at 5.06. In series [2], the inhibition entry was “Dose-dependent effect” and the pKb is 7.38.
For `CC(C)c1noc(OCC(=O)NCc2ccc3c(c2)OCO3)n1`, the Activity in series [1] was > 70%. Besides, the pEC50 on Adenosine receptor was found to be 4.21. Further, in series [2], the inhibition result is “Dose-dependent effect” and the pKb worked out at 7.99.
